This note sets out measurements from ChEMBL document CHEMBL1132227, “Low-molecular-weight peptidic and cyclic antagonists of the receptor for the complement factor C5a” (J Med Chem, 1999).

pIC50: −log10 of the molar value. Where only a bound is given, the exact number is not on record here.

The target of assay [1] is T1, C5a anaphylatoxin chemotactic receptor 1 (Homo sapiens, UniProt P21730).
T1 sequence (P21730 whole entry): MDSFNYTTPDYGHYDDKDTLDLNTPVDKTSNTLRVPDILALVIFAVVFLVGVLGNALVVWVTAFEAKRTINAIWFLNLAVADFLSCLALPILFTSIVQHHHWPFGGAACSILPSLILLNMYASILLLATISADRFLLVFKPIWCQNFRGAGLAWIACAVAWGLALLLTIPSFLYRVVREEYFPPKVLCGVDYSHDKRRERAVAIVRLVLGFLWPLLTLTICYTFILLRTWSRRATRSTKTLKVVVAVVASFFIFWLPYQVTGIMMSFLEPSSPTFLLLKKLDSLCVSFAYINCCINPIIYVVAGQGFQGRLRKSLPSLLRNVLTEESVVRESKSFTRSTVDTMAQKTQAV
Nature of the assay: (§1) Inhibition of binding of [125I]C5a to human polymorphonuclear leukocyte C5a receptor. In outline:
(§2)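 Competition binding on fresh human PMNs (0.2 × 10⁶) with [¹²⁵I]C5a (~50 pM). Buffer: 50 mM HEPES, 1 mM CaCl₂, 5 mM MgCl₂, 0.5% BSA, 0.1% bacitracin, 100 μM PMSF. Incubated 60 min at 4 °C, then filtered, washed and γ-counted. Nonspecific binding defined with 1 mM peptide or 100 nM C5a.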

Assay [2] concerns the target T1, C5a anaphylatoxin chemotactic receptor 1. The assay is described as §1. In outline: as §2
The source holds these as a separate data set.

The species named for assay [3] is Homo sapiens. The assay is described as follows: (§3) Concentration of peptide resulting in 50% inhibition of C5a (100 nM) causing the release of MPO from polymorphonuclear leukocytes. The class given is functional, organism-based. In outline:
(§4)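 Freshly isolated human PMNs primed with cytochalasin B (10 µg/mL, 10 min, 37 °C). Cells (4 × 10⁶/mL) preincubated 10 min at 37 °C with peptide in Hank's balanced salt solution with 0.1% gelatin. Challenged with C5a (100 nM) for 10 min. Myeloperoxidase read-out: pH 6.8 phosphate buffer, dimethoxybenzidine/H₂O₂, stopped at 20 min with sodium azide. A450 corrected for no-peptide controls.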

The species named for assay [4] is Homo sapiens. Described as §3. The class given is functional, organism-based. The gist of the method: as §4
This is another data set of the same source.

Assay [5] deals with T1, C5a anaphylatoxin chemotactic receptor 1. Nature of the assay: (§5) Inhibition of binding of [125I]C5a to human polymorphonuclear leukocyte(PMN) C5a anaphylatoxin chemotactic receptor. The gist of the method: (§6)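 Competition binding on freshly isolated whole human PMNs (0.2 × 10⁶/well) against ~50 pM [125I]C5a, with unlabeled peptide or recombinant human C5a as competitor. Buffer: 50 mM HEPES, 1 mM CaCl2, 5 mM MgCl2, 0.5% BSA, 0.1% bacitracin, 100 μM PMSF. Incubated 60 min at 4 °C, then filtered, washed once and gamma-counted. Nonspecific binding set with 1 mM peptide or 100 nM C5a.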

Assay [6] shares this target. The description is as §5. In outline:
as §6
This is another data set of the same source.

For the compound `CC(=O)N[C@@H](Cc1ccccc1)C(=O)N[C@@H](CCCCN)C(=O)N1CCCC1C(=O)N[C@H](CC1CCCCC1)C(=O)N[C@@H](CC1c2ccccc2-c2ccccc21)C(=O)N[C@H](CCCN=C(N)N)C(=O)O` (single isomer, unassigned; 16b), the pIC50 was < 3.94 in assay [1] and 3.94 in assay [2].
For `CC(=O)N[C@@H](Cc1ccccc1)C(=O)N[C@@H](CCCCN)C(=O)N1CCCC1C(=O)N[C@H](CC1CCCCC1)C(=O)N[C@@H](CC1c2ccccc2-c2ccccc21)C(=O)N[C@H](CCCN=C(N)N)C(=O)O` (single isomer, unassigned; 16a), in that order: < 4.29 and 4.29.
For `C[C@H](N)C(=O)N[C@@H](CCCCN)C(=O)N1CCCC1C(=O)N[C@H](CC1CCCCC1)C(=O)N[C@@H](Cc1c[nH]c2ccccc12)C(=O)N[C@H](CCCN=C(N)N)C(=O)O` (single isomer, unassigned), in that order: < 3.00 and < 3.00.
As for `NCCCC[C@H](NC(=O)[C@H](Cc1ccccc1)NC(=O)[C@@H](N)CCCCN)C(=O)N1CCCC1C(=O)N[C@H](CC1CCCCC1)C(=O)N[C@@H](Cc1c[nH]c2ccccc12)C(=O)N[C@H](CCCN=C(N)N)C(=O)O` (single isomer, unassigned), the pIC50 is 6.57 in the assay filed under Homo sapiens [3], 5.58 in assay [1], 5.59 in assay [2] and 6.52 in the assay filed under Homo sapiens [4].
For `NCCCC[C@H](NC(=O)[C@@H](N)Cc1ccccc1)C(=O)N[C@@H](Cc1ccccc1)C(=O)N[C@@H](CCCCN)C(=O)N1CCC[C@H]1C(=O)N[C@H](CC1CCCCC1)C(=O)N[C@@H](Cc1c[nH]c2ccccc12)C(=O)N[C@H](CCCN=C(N)N)C(=O)O`, in that order: 6.30, 5.34, 5.34 and 6.30.
For `C[C@H](NC(=O)[C@@H](N)Cc1ccccc1)C(=O)N1CCCC1C(=O)N[C@H](CC1CCCCC1)C(=O)N[C@@H](Cc1c[nH]c2ccccc12)C(=O)N[C@H](CCCN=C(N)N)C(=O)O` (single isomer, unassigned), in that order: 5.44, 5.04, 5.05 and 5.43.
For `CC(=O)N[C@@H](Cc1ccccc1)C(=O)N[C@@H](CCCN)C(=O)N1CCCC1C(=O)N[C@H](CC1CCCCC1)C(=O)N[C@@H](Cc1c[nH]c2ccccc12)C(=O)N[C@H](CCCN=C(N)N)C(=O)O` (single isomer, unassigned), in that order: 6.72, 6.10, 6.10 and 6.70.
Turning to `CC(C)[C@H](NC(=O)[C@H](CO)NC(=O)[C@H](Cc1c[nH]cn1)NC(=O)[C@H](CCCCN)NC(=O)[C@H](Cc1ccc(O)cc1)NC(=O)[C@@H](N)CCCCN)C(=O)N[C@H](C(=O)N[C@@H](CCCCN)C(=O)N[C@@H](CCCCN)C(=O)NCCCCC(=O)NCC(=O)NCC(=O)NCC(=O)NCC(=O)N[C@@H](Cc1ccccc1)C(=O)N[C@@H](CCCCN)C(=O)N1CCC[C@H]1C(=O)N[C@H](CC1CCCCC1)C(=O)N[C@@H](Cc1c[nH]c2ccccc12)C(=O)N[C@H](CCCNC(=N)N)C(=O)O)C(C)C`, the pIC50 is 7.14 in the assay filed under Homo sapiens [3], < 6.76 in assay [1], 6.70 in assay [2] and 7.15 in the assay filed under Homo sapiens [4].
For the compound `CN[C@@H](Cc1ccccc1)C(=O)N[C@@H](CCCCN)C(=O)N1CCCC1C(=O)N[C@H](CC1CCCCC1)C(=O)N[C@@H](Cc1c[nH]c2ccccc12)C(=O)N[C@@H](CCCN=C(N)N)C(=O)O` (single isomer, unassigned), the pIC50 is 5.71 in the assay listed under Homo sapiens [3] and 5.70 in the assay filed under Homo sapiens [4].
For the compound `NCCCC[C@H](NC(=O)[C@@H](N)Cc1ccccc1)C(=O)N1CCCC1C(=O)N[C@H](CC1CCCCC1)C(=O)N[C@@H](Cc1c[nH]c2ccccc12)C(=O)N[C@H](CCCN=C(N)N)C(=O)O` (single isomer, unassigned), the pIC50 in the assay filed under Homo sapiens [3] was 5.17; in assay [1] it was 5.71; in assay [2], 5.70; in the assay listed under Homo sapiens [4], 5.17.
Take `NC(N)=NCCC[C@@H](NC(=O)[C@H](Cc1c[nH]c2ccccc12)NC(=O)[C@@H](CC1CCCCC1)NC(=O)C1CCCN1C(=O)[C@H](Cc1c[nH]c2ccccc12)NC(=O)[C@@H](N)Cc1ccccc1)C(=O)O` (single isomer, unassigned): the pIC50 in the assay filed under Homo sapiens [3] is 6.50; in the assay listed under Homo sapiens [4], 6.52; in assay [5], 5.23; in assay [6], 5.23.
On to `CC(C)[C@H](NC(=O)[C@H](CO)NC(=O)[C@H](Cc1c[nH]cn1)NC(=O)[C@H](CCCCN)NC(=O)[C@H](Cc1ccc(O)cc1)NC(=O)[C@@H](N)CCCCN)C(=O)N[C@H](C(=O)N[C@@H](CCCCN)C(=O)N[C@@H](CCCCN)C(=O)NCCCCC(=O)N[C@@H](Cc1ccccc1)C(=O)N[C@@H](CCCCN)C(=O)N1CCC[C@H]1C(=O)N[C@H](CC1CCCCC1)C(=O)N[C@@H](Cc1c[nH]c2ccccc12)C(=O)N[C@H](CCCN=C(N)N)C(=O)O)C(C)C`, for which the pIC50 in the assay filed under Homo sapiens [3] was 6.61; in assay [1], 5.91; in assay [2] it was 5.92; in the assay listed under Homo sapiens [4] it was 6.70.
With `CN1C(=O)[C@@H](CCCN=C(N)N)NC(=O)[C@H](Cc2c[nH]c3ccccc23)NC(=O)[C@@H](CC2CCCCC2)NC(=O)[C@@H]2CCCN2C(=O)[C@H](Cc2c[nH]c3ccccc23)NC(=O)[C@@H]1Cc1ccccc1`, the pIC50 is 5.82 in the assay listed under Homo sapiens [3], 5.53 in assay [1], 5.52 in assay [2] and 5.68 in the assay filed under Homo sapiens [4].
For `CCCC[C@H](NC(=O)[C@H](Cc1ccccc1)NC(C)=O)C(=O)N1CCCC1C(=O)N[C@H](CC1CCCCC1)C(=O)N[C@@H](Cc1c[nH]c2ccccc12)C(=O)N[C@H](CCCN=C(N)N)C(=O)O` (single isomer, unassigned), in that order: 5.85, 5.45, 5.44 and 5.85.
For the compound `CC(=O)N[C@@H](Cc1ccccc1)C(=O)N[C@@H](CCCCN)C(=O)N1CCCC1C(=O)N[C@H](CC1CCCCC1)C(=O)N[C@@H](Cc1c[nH]c2ccccc12)C(=O)N[C@H](CCCN=C(N)N)C(=O)O` (single isomer, unassigned), the pIC50 in assay [1] and in assay [2] was 5.32 throughout.
In the case of `CN[C@@H](Cc1ccccc1)C(=O)N[C@@H](CCCCN)C(=O)N1CCCC1C(=O)N[C@H](CC1CCCCC1)C(=O)N[C@@H](Cc1c[nH]c2ccccc12)C(=O)N[C@H](CCCN=C(N)N)C(=O)O` (single isomer, unassigned), the negative-log IC50 (pIC50) in the assay filed under Homo sapiens [3] is 6.97; in the assay listed under Homo sapiens [4] it was 7.00.
As for `N=C(N)NCCC[C@H]1NC(=O)[C@H](Cc2c[nH]c3ccccc23)NC(=O)[C@@H](CC2CCCCC2)NC(=O)[C@@H]2CCCN2C(=O)[C@H](Cc2c[nH]c3ccccc23)NC(=O)[C@H](Cc2ccccc2)NC1=O`, the pIC50 in assay [1] was < 4.37.
